The record followed here is PMC4242102 (Investigational new drugs, 2013).

In one series the test system is FSAII fibrosarcoma cells. The series can be described thus: Cytotoxicity assay. The series is classed as cell-based, murine. The note with it: Mus musculus, 72 h, read-out: IC50 on cell viability. The gist of the method:
(§1)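 Cells maintained on uncoated flasks in RPMI 1640 with 10% FBS and 1% penicillin/streptomycin; mycoplasma-checked. Seeded at 3,000 cells/well, allowed ≥3 h adherence (37 °C, 5% CO2), then treated 72 h with graded test compound concentrations. CCK-8 or MTT colorimetric viability, expressed against vehicle-treated cultures. Triplicate wells, at least three independent runs. Apparent IC50 (concentration giving 50% viability) read from mean dose-response curves.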

In another series the test system is Fibroblasts. Description: Cytotoxicity assay. The series is classed as cell-based. The settings on record: Fibroblast, 72 h, read-out: IC50 on cell viability. In outline:
(§2)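 Cells grown in 0.2% gelatin-coated flasks in RPMI 1640 with 20% human serum, 2 mM glutamine, penicillin/streptomycin. Seeded at 3,000 cells/well and allowed to adhere ≥3 h (37 °C, 5% CO2), then exposed to a range of test compound concentrations for 72 h. Viability measured by CCK-8 or MTT, relative to vehicle-only cultures. Triplicate wells, ≥3 independent experiments. Apparent IC50 (concentration giving 50% viability) taken from mean dose-response curves.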

The test system of another series is B16F10 melanoma cells. Description: Cytotoxicity assay. The note with it: Mus musculus, B16-F10, 72 h, read-out: IC50 on cell viability. The series is classed as cell-based, murine. In outline:
as §1

The test system of a further series is HUVEC. The series can be described thus: Cytotoxicity assay. The series is classed as cell-based. The settings on record: Homo sapiens, 72 h, read-out: IC50 on cell viability. In outline:
as §2

The test system of series [1] is A549 lung carcinoma cells. Description: Cytotoxicity assay. The series is classed as cell-based. The settings on record: Homo sapiens, A549, 72 h, read-out: IC50 on cell viability. The gist of the method:
as §1

A short description of a further series: General toxicity. The series is classed as in vivo. The note with it: 10 mg/kg IP BID, comparison study (Fig. 4b).
Series [2] has as its system MA148 ovarian carcinoma cells. The series can be described thus: Cytotoxicity assay. The settings on record: Homo sapiens, Ovarian carcinoma cell, 72 h, read-out: IC50 on cell viability. The series is classed as cell-based. In outline: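 3,000 cells/well, left to adhere at least 3 h at 37 °C in 5% CO2, then exposed to various test compound concentrations for 72 h. Viability read colorimetrically (CCK-8 or MTT) as percentage of vehicle-only cultures. Each experiment in triplicate, repeated ≥3 times. Apparent IC50 (concentration for 50% viability) derived from averaged dose-response curves.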

Another series concerns 2H11 endothelial cells. The series can be described thus: Cytotoxicity assay. The series is classed as cell-based, murine. The note with it: Mus musculus, Endothelial cell, 72 h, read-out: IC50 on cell viability. In outline:
as §1

In series [3] the test system is SCK mammary carcinoma cells. Description: Cytotoxicity assay. The series is classed as cell-based, murine. The settings on record: Mus musculus, 72 h, read-out: IC50 on cell viability. The gist of the method:
as §1

Turning to `CN(C)CCNC(=O)COc1c2cccc1Cc1cccc(c1OCC(=O)NCCN(C)C)Cc1cccc(c1OCC(=O)NCCN(C)C)Cc1cccc(c1OCC(=O)NCCN(C)C)C2` [PTX008], the IC50 (usually the concentration that gives 50% inhibition) was above 20 µM in the series on FSAII fibrosarcoma cells; 35 µM in the series on Fibroblasts; 80 µM in the series on B16F10 melanoma cells; 3 µM with HUVEC; 2 µM in series [1]; 0.5 µM in series [2]. The IC50 is above 100 µM with 2H11 endothelial cells and 100 µM in series [3]. Further, in the series “General toxicity”, the “body weights of mice during treatment” value was “remained constant”.
